Source: PubChem BioAssay (several laboratories)
IMP-1 inh – inhibitors of Pseudomonas aeruginosa IMP-1 metallo-beta-lactamase; AID 1556; 290,000 tested, 0.45% active; inhibition, % at 5.6 µM; purified IMP-1, nitrocefin hydrolysis, epi-absorbance fluorescence;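 active = inhibition above the mean plus 3 SD of all compounds in the same screening run, cut at about 4.5% in these data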;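 also: 0% = IMP-1 with DMSO and 100% = DMSO wells lacking enzyme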
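system = purified recombinant IMP-1 beta-lactamase | amount = 0.2 nM IMP-1, as dispensed | medium = HEPES buffer pH 7.1 with ZnSO4 and Brij 35 | times = 25 °C, 15 min preincubation, 25 min reaction | detection = plate fluorescence quenching by hydrolysis product, ex 480/em 530 nm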
697 NFkB inh – inhibitors of the PMA/ionomycin-induced NF-kB reporter in 697 B cells | 330,000 tested, 0.33% active | 697 B-cell NF-kB luciferase reporter, 16 h | AID 435022 | inhibition, % at 4 µM; in the data active = inhibition above about 35%
Mdm2 MdmX PPI – human Mdm2/MdmX binding inhibition; SaOS-2 split-luciferase Mdm2/MdmX complementation, luminescence; AID 485346; 330,000 tested, 3% active; inhibition, % at 8 µM;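 active = inhibition of at least 50% at 8 µM in the primary screen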
aSyn UTR inh – 5' untranslated region of α-synuclein, MLPCN primary screen. alpha-synuclein 5'UTR reporter, inhibitor activity. inhibition, % (tested at 7.5 µM). 300,000 tested, 0.82% active. AID 1813; in the data active = inhibition above about 60%;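 also: H4 neuroglioblastoma cells stably carrying SNCA 5'UTR luciferase fusion; 0% = DMSO wells and 100% = positive control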
VIM-2 inhibitor – blocks Pseudomonas aeruginosa VIM-2 metallo-beta-lactamase | purified VIM-2, nitrocefin hydrolysis, epi-absorbance fluorescence | inhibition, % at 5.6 µM | 290,000 tested, 0.89% active;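 active = inhibition above the mean of all tested compounds plus 3 SD, cutoff set per screening run, cut at about 7.5% in these data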;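 also: red hydrolysis product quenches plate fluorescence so inhibitors raise well fluorescence; 0% = enzyme with DMSO and 100% = DMSO without enzyme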
Jurkat NFkB inh – inhibitors of the PMA/ionomycin-induced NF-kB reporter in Jurkat cells; inhibition, % at 4 µM; AID 435003; PMA/ionomycin-induced NF-kB luciferase reporter, luminescence; 330,000 tested, 0.53% active; in the data active = inhibition above about 50%
Mdm2 MdmX conf – confirmation of human Mdm2/MdmX interaction inhibitors; shares compounds with Mdm2 MdmX PPI; Mdm2-MdmX binding, luminescent assay; inhibition, % at 8 µM; 10,000 tested, 55% active; in the data active = inhibition above about 40%
Full FLuc ctr – counter-screen for Mdm2/MdmX inhibitors: full-length luciferase; 6,200 tested, 77% active; shares compounds with Mdm2 MdmX PPI; SaOS-2 full-length luciferase counterscreen, luminescence; inhibition, % at 8 µM;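 active = mean inhibition at 8 µM reaching about 37%, which flags the compound as non-specific, limit read from the data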;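 also: p53-null SaOS-2 cells with luciferase driven by a doxycycline-inducible promoter; compound on cells about two nights before reading with doxycycline added after day one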
The depositor's hits bear a star; x = no result given. Shown are actives, neighbours in structure and some others; about 4.7% of the full set was active somewhere.

SMILES	IMP-1 inh	697 NFkB inh	Mdm2 MdmX PPI	aSyn UTR inh	VIM-2 inhibitor	Jurkat NFkB inh	Mdm2 MdmX conf	Full FLuc ctr
CCCCNS(=O)(=O)c1cc(-c2nn(C)c(=O)c3ccccc23)ccc1C	-2.2	9.8	30.3	7.0	-0.6	14.9	x	x
CCOc1ccccc1NC(=O)C(=O)N/N=C/c1cc(Br)ccc1O	-1.6	-16.1	75.9*	51.3	-1.5	-25.4	83.3*	39.1*
CC1CCN(C(=O)CSc2nc(N)c(NC(=O)c3ccccc3)c(=O)[nH]2)CC1	0.5	-13.8	-5.0	-9.7	6.0	6.3	x	x
COc1cc(OC)cc(C(=O)Oc2c(CN3CCOCC3)cc(Cl)c3cccnc23)c1	-4.0	-8.0	50.2*	92.0*	-2.3	10.4	44.7*	33.8
CC(=O)Nc1ccc(C(=O)CCl)cc1	x	8.2	67.0*	x	x	-7.6	29.4	x
CCOc1ccc(CCNC(=O)CSc2nc3ncc(Cl)cc3[nH]2)cc1OCC	-0.7	-2.1	9.8	20.2	0.1	-10.5	x	x
CCc1c(C)nc2ccc(Br)cc2c1SCCC#N	0.5	-19.3	67.3*	5.6	-1.0	1.3	58.8*	23.1
COc1ccc([C@H]2CC(=O)C=C(c3cc(Br)ccc3OC)C2)cc1	x	-0.1	50.0*	x	x	28.7	43.8*	46.6*
Cc1ccc(NC(=O)CNC(=O)c2ccc(Oc3ccccc3)cc2)nc1	x	-0.5	-9.5	-19.4	x	16.3	x	x
Cc1ccc(C)c(C(=O)COC(=O)c2cc([N+](=O)[O-])ccc2N2CCOCC2)c1	x	-5.0	3.3	10.0	x	25.6	x	x
Cc1ccc(C(=O)N/C(=C\c2ccc(Cl)cc2)C(=O)NCC2CCCO2)cc1 (configuration not stated)	-1.7	12.6	-14.8	7.6	-2.8	13.8	x	x
C=CCn1c(C)cc(C2=NNC(=NC(C)(C)C)SC2)c1C	0.4	-164.9	87.8*	89.4*	-1.3	-19.3	93.0*	80.1*
COc1ccc(-c2cc(C(=O)NNC3=NCCC3)c3c(C)nn(-c4ccccc4)c3n2)cc1	-3.5	0.2	69.0*	17.5	-3.5	1.7	55.8*	34.3
COc1ccc2cc(C[C@@H]3CC[C@@H](CNC(N)=O)O3)ccc2c1	x	-16.0	-3.2	x	x	x	x	x
CCCn1cnnc1CNC(=O)C1CCC(=O)N(CCCc2ccccc2)C1 (configuration not stated)	-4.5	7.7	-10.3	-7.7	-0.9	0.7	x	x
CCCC(=O)Nc1ccc2c(c1)C(=O)NC2=O	-2.8	5.6	-12.5	-1.1	-0.2	11.3	x	x
COc1ccc2nc(C)cc(SCC(=O)N/N=C/c3ccc(O)cc3O)c2c1	-4.9	0.9	55.0*	79.8*	-3.8	25.2	78.8*	36.6*
O=C(N/N=C/c1ccc(-c2ccc(S(=O)(=O)Nc3ncccn3)cc2)o1)c1cc2ccccc2cc1O	-3.4	20.5	54.5*	-4.7	-3.4	6.9	36.2	x
CCn1ccnc1C(O)(c1ccccc1)c1ccccc1	-2.2	2.2	13.7	3.1	-0.3	19.3	x	x
Cc1cccc(C)c1NC(=O)CN1C(=O)S/C(=C\c2cccn2C)C1=O	-1.6	15.0	80.1*	14.8	-0.6	8.5	1.6	x
CCCCCc1cc(=O)oc2c(C(CCN3CCCC3)c3cc(OC)c(OC)c(OC)c3)c(OC)cc(OC)c12 (configuration not stated)	x	1.1	100.3*	14.0	x	33.5	62.2*	39.2*
COC(=O)C1=C(C)N(Cc2ccccc2)C(=S)N[C@H]1c1cccc(F)c1	-5.2	6.4	22.7	29.9	-1.7	1.0	x	x
COc1ccc(OC)c(N(/C(N)=N/c2nc(C)cc(C)n2)S(=O)(=O)c2ccc(NC(C)=O)cc2)c1	-0.1	-18.7	62.8*	14.9	1.3	-5.6	25.0	90.1*
Cc1cccc(NC(=O)CSc2cccc3cccnc23)c1	-7.4	4.5	6.1	-7.9	-1.9	5.0	x	x
Cc1ccc(-n2nc3c(=O)n(CC(=O)NCCc4cccs4)nc(C)c3c2C)cc1	-4.3	8.3	31.6	42.8	-0.9	14.7	x	x
SMILES	IMP-1 inh	697 NFkB inh	Mdm2 MdmX PPI	aSyn UTR inh	VIM-2 inhibitor	Jurkat NFkB inh	Mdm2 MdmX conf	Full FLuc ctr
COC(=O)c1c(NC(=O)COC(=O)c2ccc(NC(=O)CC#N)cc2)sc2c1CCCCC2	-1.6	1.5	63.7*	19.1	-2.7	-1.1	2.4	x
CC(C)C[C@H](NC(=O)c1[nH]cnc1C(=O)N[C@@H](Cc1ccccc1)C(=O)OC(C)(C)C)C(=O)OC(C)(C)C	x	17.5	79.5*	35.1	x	1.1	21.5	x
COc1cc(NC(=O)CSc2nc(C3CC3)nc3ccccc23)cc(OC)c1	-6.4	14.4	53.6*	6.1	-6.2	-3.3	-19.1	x
O=C(CSC1=NNC(c2ccccn2)S1)Nc1ccc(C(F)(F)F)cc1 (configuration not stated)	-2.1	16.0	-4.6	7.2	-3.9	32.1	x	x
CC(C)(C)OC(=O)N1Cc2ccccc2C[C@H]1C(=O)NCC(=O)Nc1ccc2c(c1)OCCO2	-3.0	-24.7	63.8*	14.6	-1.6	29.4	65.7*	67.0*
O=C(Nc1ccc2oc(=O)ccc2c1)c1ccc(-c2ccccc2[N+](=O)[O-])o1	-4.2	3.8	62.0*	-1.8	-2.4	17.4	-7.5	x
Cn1/c(=N/NC(=O)c2ccccc2Br)sc2ccccc21	-2.5	-20.2	-54.3	-75.1	-2.1	-36.8	x	x
O=C(Nc1c(Cl)cc(Cl)cc1C(=O)NCc1cccnc1)c1ccc(Cl)cc1Cl	-2.4	5.3	13.1	x	-0.4	-5.8	x	x
O=C(Cc1ccccc1)Nc1ccc(-c2nnc(-c3ccco3)o2)cc1	-3.6	-65.5	-4.3	-76.9	-1.6	-36.8	x	x
CC(Nc1nc(-c2ccc(Cl)cc2)cs1)c1nc2cc(Cl)c(N3CCCCC3)cc2n1CCOCCO (configuration not stated)	x	11.3	51.1*	6.9	x	-0.9	1.6	x
CCOc1ccccc1NC(=O)c1csc(C)c1C	-1.9	-13.1	18.9	-6.1	-0.2	16.9	x	x
CCOC(=O)c1c(C)n(-c2ccc(C)cc2)c2ccc(O)c(CN(C)C)c12	-1.0	-53.1	54.5*	19.0	-2.0	3.7	39.5	66.1*
Cc1cc(C)n(S(=O)(=O)c2ccccc2[N+](=O)[O-])n1	-0.3	10.2	13.7	-51.7	-2.1	4.4	x	x
Cc1cccc(NC(=O)C2CCN(S(=O)(=O)c3ccc4c(c3)NC(=O)CO4)CC2)c1	-3.1	0.3	34.0	3.8	-1.4	3.7	x	x
CC(=O)NC1=NN(C(C)=O)C(C)(c2ccccc2)S1 (configuration not stated)	-2.4	-2.2	60.0*	4.9	-5.1	43.4	53.1*	52.7*
